What was measured:
[1] = target: Neuronal acetylcholine receptor subunit alpha-7 (Rattus norvegicus, UniProt Q05941); assay: Displacement of [125I]alpha-bungarotoxin from alpha7 nAchR in rat frontal cortices
In short: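 Competition binding against [125I]-α-bungarotoxin as reference radioligand at α7 nAChR. IC50 read graphically for each compound, then converted to Ki.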

[2] = target: T1, 5-hydroxytryptamine receptor 3A (Homo sapiens, UniProt P46098); assay: Displacement of [3H]BRL 43694 from human 5-HT3 receptor expressed in CHO cells after 120 mins by scintillation counting; type: cell-based
T1 sequence (P46098 whole entry): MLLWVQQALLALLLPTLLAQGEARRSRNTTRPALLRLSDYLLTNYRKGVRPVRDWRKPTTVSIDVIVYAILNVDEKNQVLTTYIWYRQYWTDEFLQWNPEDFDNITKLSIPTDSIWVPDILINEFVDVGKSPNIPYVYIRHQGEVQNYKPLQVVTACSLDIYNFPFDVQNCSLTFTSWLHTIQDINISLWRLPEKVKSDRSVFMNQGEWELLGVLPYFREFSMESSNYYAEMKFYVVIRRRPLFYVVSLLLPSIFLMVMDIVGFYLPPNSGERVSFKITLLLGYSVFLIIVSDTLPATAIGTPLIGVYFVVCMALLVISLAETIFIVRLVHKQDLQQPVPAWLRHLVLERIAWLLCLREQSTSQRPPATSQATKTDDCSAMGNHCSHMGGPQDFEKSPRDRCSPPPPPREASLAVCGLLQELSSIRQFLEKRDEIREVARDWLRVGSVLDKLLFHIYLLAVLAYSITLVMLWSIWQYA
In short: (§1)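 Selectivity binding run by an outside contract lab on cells transfected with the human recombinant receptor. Reference radioligands: [3H]cytisine for α4β2 and [3H]BRL 43694 for 5-HT3.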

[3] = target: Neuronal acetylcholine receptor; alpha4/beta2 (Homo sapiens, UniProt P17787+P43681); assay: Displacement of [3H]cytisine from human recombinant alpha4beta2 nicotinic receptor expressed in SH-SY5Y cells after 120 mins by scintillation counting; type: cell-based; in short: as §1
Sequence of Neuronal acetylcholine receptor; alpha4/beta2 (P17787 whole entry): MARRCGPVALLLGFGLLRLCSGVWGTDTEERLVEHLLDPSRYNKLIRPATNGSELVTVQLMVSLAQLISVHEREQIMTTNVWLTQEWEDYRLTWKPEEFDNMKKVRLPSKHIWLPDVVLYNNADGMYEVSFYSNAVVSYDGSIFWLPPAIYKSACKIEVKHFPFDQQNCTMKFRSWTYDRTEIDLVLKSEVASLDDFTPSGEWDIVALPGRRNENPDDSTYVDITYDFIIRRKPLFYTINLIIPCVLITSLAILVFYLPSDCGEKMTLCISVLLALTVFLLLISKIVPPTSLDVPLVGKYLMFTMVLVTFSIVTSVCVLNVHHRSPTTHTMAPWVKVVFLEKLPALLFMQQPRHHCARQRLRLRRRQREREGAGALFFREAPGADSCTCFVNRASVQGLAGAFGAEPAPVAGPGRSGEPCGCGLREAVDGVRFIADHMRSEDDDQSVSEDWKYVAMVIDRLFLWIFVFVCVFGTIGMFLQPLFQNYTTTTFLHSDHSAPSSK
Sequence of Neuronal acetylcholine receptor; alpha4/beta2 (P43681 whole entry): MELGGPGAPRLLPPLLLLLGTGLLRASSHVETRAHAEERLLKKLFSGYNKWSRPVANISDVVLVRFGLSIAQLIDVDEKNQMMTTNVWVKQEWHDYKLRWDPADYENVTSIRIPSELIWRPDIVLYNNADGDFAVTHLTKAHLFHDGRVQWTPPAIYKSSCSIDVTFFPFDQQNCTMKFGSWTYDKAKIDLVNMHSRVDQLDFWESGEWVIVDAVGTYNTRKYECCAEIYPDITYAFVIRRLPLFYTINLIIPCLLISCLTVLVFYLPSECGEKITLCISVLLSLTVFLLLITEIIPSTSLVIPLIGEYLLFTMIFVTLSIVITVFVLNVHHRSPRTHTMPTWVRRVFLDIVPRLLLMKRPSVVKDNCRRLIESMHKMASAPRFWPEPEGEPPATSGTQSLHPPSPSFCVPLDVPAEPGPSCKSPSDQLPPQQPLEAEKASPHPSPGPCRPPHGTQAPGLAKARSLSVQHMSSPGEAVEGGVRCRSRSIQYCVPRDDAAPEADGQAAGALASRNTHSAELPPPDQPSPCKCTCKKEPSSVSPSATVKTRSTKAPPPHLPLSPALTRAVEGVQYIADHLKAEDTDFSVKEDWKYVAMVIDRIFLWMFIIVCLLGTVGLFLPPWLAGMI

Sequence of Neuronal acetylcholine receptor subunit alpha-7 (Q05941 whole entry): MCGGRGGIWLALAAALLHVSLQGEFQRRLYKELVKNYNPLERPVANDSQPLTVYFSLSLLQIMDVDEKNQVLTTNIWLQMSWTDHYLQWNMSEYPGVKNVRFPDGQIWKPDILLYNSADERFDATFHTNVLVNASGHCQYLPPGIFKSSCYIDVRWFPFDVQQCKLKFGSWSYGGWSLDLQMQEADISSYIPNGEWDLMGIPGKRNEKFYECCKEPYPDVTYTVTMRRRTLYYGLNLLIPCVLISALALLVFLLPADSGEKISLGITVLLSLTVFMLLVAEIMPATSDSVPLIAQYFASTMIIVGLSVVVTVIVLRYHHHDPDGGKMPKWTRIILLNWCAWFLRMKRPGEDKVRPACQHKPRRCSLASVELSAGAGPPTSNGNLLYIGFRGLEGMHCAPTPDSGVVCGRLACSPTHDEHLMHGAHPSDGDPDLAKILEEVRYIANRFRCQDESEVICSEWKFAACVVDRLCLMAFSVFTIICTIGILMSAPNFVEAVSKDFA

SMILES	Ki [1]	other results
c1cc(-c2cn([C@H]3CN4CCC3CC4)nn2)ccn1	141 nM	
COc1ccc(-n2cc(C3(F)CN4CCC3CC4)nn2)cc1 (stereo not drawn)	> 1000 nM	
OCc1ccc(-c2cn([C@H]3CN4CCC3CC4)nn2)cc1	10 nM	
c1cc2cc(-c3cn([C@H]4CN5CCC4CC5)nn3)ccc2o1		Ki [2]: 3 nM; Ki [3]: 1000 nM
O=C(N[C@@H]1CN2CCC1CC2)c1cc2ccoc2cn1	1.27 nM	
OCCOc1ccc(-c2cn([C@H]3CN4CCC3CC4)nn2)cc1	215 nM	
FCCOc1ccc(-c2cn([C@H]3CN4CCC3CC4)nn2)cc1	190 nM	
FCCc1ccc(-c2cn([C@H]3CN4CCC3CC4)nn2)cc1	230 nM	
c1cc2cc(-c3cn(C4CN5CCC4CC5)nn3)ccc2[nH]1 (stereo not drawn)		Kd [1]: 120 nM; Ki [2]: 52 nM; Ki [3]: 750 nM
FCc1ccc(-c2cn([C@H]3CN4CCC3CC4)nn2)cc1	21 nM	
COCOCCOc1ccc(-c2cn([C@H]3CN4CCC3CC4)nn2)cc1	225 nM	
OC1(c2cn(-c3ccc(Br)cc3)nn2)CN2CCC1CC2 (stereo not drawn)	> 1000 nM	
COc1cccc(-c2cn([C@H]3CN4CCC3CC4)nn2)c1		Ki [2]: 3 nM; Ki [3]: 1000 nM
COc1ccccc1-c1cn([C@H]2CN3CCC2CC3)nn1	112 nM	
O=C(N[C@H]1CN2CCC1CC2)c1ccc(Cl)cc1 [PNU-282987]	17 nM	
Fc1ccc(-c2cn([C@H]3CN4CCC3CC4)nn2)cc1	15 nM	
OCCc1ccc(-c2cn([C@H]3CN4CCC3CC4)nn2)cc1	130 nM	
COc1ccc(-n2cc(C3(O)CN4CCC3CC4)nn2)cc1 (stereo not drawn)	> 1000 nM	
COc1ccc(-c2cn([C@H]3CN4CCC3CC4)nn2)cc1	11 nM	

From ChEMBL document CHEMBL3745708, “Design of α7 nicotinic acetylcholine receptor ligands using the (het)Aryl-1,2,3-triazole core: Synthesis, in vitro evaluation and SAR studies” (Eur J Med Chem, 2016)
